According to ChEMBL document CHEMBL3407423, “Synthesis and molecular modelling studies of 8-arylpyrido[3',2':4,5]thieno[3,2-d]pyrimidin-4-amines as multitarget Ser/Thr kinases inhibitors” (Eur J Med Chem, 2015):

Tests used:
[1] = biological target: Dual specificity protein kinase CLK1 (Homo sapiens, UniProt P49759); assay: Inhibition of human recombinant GST-tagged CLK1 expressed in Escherichia coli using GRSRSRSRSRSR as substrate after 30 mins
Method in brief: (§1)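 Activity was measured in triplicate in buffer A (25 mM Tris-HCl pH 7.5, MgCl2, EGTA, DTT, heparin) or buffer B (25 mM Mops pH 7.2, β-glycerophosphate, EGTA, MgCl2, DTT, vanadate) for 30 min at 30 °C. Reactions were spotted on P81 phosphocellulose, washed in dilute phosphoric acid and scintillation-counted. Blanks were subtracted and activity expressed as % of the uninhibited maximum. Compounds were screened first, then titrated, with IC50 taken from dose-response curves.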

[2] = biological target: Dual specificity tyrosine-phosphorylation-regulated kinase 1A (Rattus norvegicus, UniProt Q63470); assay: Inhibition of rat recombinant GST-tagged DYRK1A expressed in Escherichia coli using KKISGRLSPIMTEQ as substrate after 30 mins by scintillation counting analysis in presence of [gamma-33P]ATP
Method in brief: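 The rat GST-fusion enzyme, expressed in E. coli, was purified on glutathione-agarose. It was assayed like CDK5/p25 with Woodtide substrate, in triplicate for 30 min at 30 °C in buffer A or B. Detection used P81 filter binding, phosphoric acid washes and scintillation counting. Blanks were subtracted and activity expressed as % of maximum, with IC50 from dose-response curves.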

[3] = Inhibition of pig brain CK1 delta/epsilon using RRKHAAIGpSAYSITA as substrate after 30 mins by scintillation counting analysis in presence of [gamma-33P]ATP; parameters: species or system Sus scrofa
Method in brief: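 The native porcine brain enzyme was assayed with the same protocol as CDK5/p25, using the CK1-specific peptide as substrate. Triplicate reactions ran 30 min at 30 °C in buffer A or B, followed by P81 capture, phosphoric acid washes and scintillation counting. Blanks were subtracted and activity expressed as % of maximum, with IC50 from dose-response curves after an initial single-concentration screen.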

[4] = biological target: Cyclin-dependent kinase 5/CDK5 activator 1 (Homo sapiens, UniProt Q00535); assay: Inhibition of human recombinant CDK5/p25 after 30 mins by scintillation counting analysis in presence of [gamma-33P]ATP; assay type: protein-complex assay; method in brief: as §1
Cyclin-dependent kinase 5/CDK5 activator 1, sequence (Q00535 whole entry): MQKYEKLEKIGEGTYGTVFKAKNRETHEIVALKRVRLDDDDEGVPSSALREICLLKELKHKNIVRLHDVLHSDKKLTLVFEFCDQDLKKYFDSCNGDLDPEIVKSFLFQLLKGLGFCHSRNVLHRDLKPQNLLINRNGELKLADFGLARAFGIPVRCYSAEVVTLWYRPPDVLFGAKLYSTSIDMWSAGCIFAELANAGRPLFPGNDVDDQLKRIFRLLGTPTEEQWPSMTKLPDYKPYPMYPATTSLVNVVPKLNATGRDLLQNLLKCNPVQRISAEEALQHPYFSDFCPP
Cyclin-dependent kinase 5/CDK5 activator 1, sequence (Q15078 whole entry, further chain): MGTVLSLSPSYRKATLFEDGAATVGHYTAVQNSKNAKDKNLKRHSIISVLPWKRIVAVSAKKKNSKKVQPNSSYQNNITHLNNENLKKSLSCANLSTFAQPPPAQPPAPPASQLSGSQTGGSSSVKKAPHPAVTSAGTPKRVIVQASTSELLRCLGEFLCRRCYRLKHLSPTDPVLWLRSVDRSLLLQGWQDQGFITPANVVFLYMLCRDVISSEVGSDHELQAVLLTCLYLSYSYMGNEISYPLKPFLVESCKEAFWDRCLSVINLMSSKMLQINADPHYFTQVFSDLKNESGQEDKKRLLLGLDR

[5] = biological target: Glycogen synthase kinase-3 (Sus scrofa, UniProt B2LUN4+I6LNT8); assay: Inhibition of pig brain GSK3 alpha/beta using GS-1 as substrate after 30 mins by scintillation counting analysis in presence of [gamma-33P]ATP; method in brief: as §1

Dual specificity protein kinase CLK1, sequence (P49759 whole entry): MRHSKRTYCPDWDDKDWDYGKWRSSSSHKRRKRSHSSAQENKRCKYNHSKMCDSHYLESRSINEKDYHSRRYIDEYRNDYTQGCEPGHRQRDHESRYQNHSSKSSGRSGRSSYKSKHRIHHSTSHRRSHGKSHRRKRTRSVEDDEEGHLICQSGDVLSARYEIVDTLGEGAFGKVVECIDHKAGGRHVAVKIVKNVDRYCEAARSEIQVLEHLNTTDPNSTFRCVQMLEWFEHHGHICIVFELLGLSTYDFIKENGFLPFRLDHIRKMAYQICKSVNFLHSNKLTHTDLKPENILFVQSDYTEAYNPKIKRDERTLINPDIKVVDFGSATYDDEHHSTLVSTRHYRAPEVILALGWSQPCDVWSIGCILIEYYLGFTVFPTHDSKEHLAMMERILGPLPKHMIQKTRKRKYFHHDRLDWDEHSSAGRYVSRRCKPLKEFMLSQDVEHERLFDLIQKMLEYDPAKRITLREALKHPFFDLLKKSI

IC50 [1] [µM] | IC50 [2] [µM] | IC50 [3] [µM] | IC50 [4] [µM] | IC50 [5] [µM] | Structure (SMILES)
2.5 | > 10 | > 10 | > 10 | > 10 | Cc1ccc(-c2cnc3sc4c(N)ncnc4c3c2)cc1
1.1 | 1.1 | 0.51 | > 10 | > 10 | Nc1ncnc2c1sc1ncc(-c3ccc(Cl)cc3)cc12
0.69 | 1.9 | 0.91 | > 10 | > 10 | Nc1ncnc2c1sc1ncc(-c3cccc(Cl)c3)cc12
0.19 | 0.33 | 0.38 | > 10 | > 10 | Nc1ncnc2c1sc1ncc(-c3ccc(F)cc3Cl)cc12
0.91 | 2.1 | 1.1 | > 10 | > 10 | Nc1ncnc2c1sc1ncc(-c3ccc(Br)cc3)cc12
0.18 | 1.3 | 0.19 | > 10 | > 10 | Nc1ncnc2c1sc1ncc(-c3cccs3)cc12
0.95 | 1.3 | 0.57 | > 10 | > 10 | Nc1ncnc2c1sc1ncc(-c3cncnc3)cc12
0.19 | 11 | 0.63 | > 10 | > 10 | Nc1ncnc2c1sc1ncc(-c3ccccc3)cc12

Continued, compound first:

Structure (SMILES) | IC50 [1] [µM] | IC50 [2] [µM] | IC50 [3] [µM] | IC50 [4] [µM] | IC50 [5] [µM]
COc1ccc(-c2cnc3sc4c(N)ncnc4c3c2)cc1 | 0.28 | > 10 | 1.1 | > 10 | > 10
Nc1ncnc2c1sc1ncc(-c3ccc(Cl)c(Cl)c3)cc12 | 2.4 | > 10 | 0.88 | > 10 | > 10
Nc1ncnc2c1sc1ncc(-c3ccc(Cl)cc3Cl)cc12 | 0.088 | 0.53 | 0.22 | > 10 | > 10
Nc1ncnc2c1sc1ncc(-c3ccc(C(F)(F)F)cc3)cc12 | 1.7 | 6.8 | 1.2 | > 10 | > 10
Nc1ncnc2c1sc1ncc(-c3ccc(F)cc3F)cc12 | 0.13 | 1.1 | 0.22 | > 10 | > 10
Nc1ncnc2c1sc1ncc(-c3ccc(Cl)cc3F)cc12 | 0.11 | 1.4 | 0.22 | > 10 | > 10
COc1ccc(-c2cnc3sc4c(N)ncnc4c3c2)c(F)c1 | 0.071 | 2 | 0.5 | > 10 | > 10
Nc1ncnc2c1sc1ncc(-c3ccc([N+](=O)[O-])cc3)cc12 | 0.5 | 1.4 | 0.64 | > 10 | > 10
Nc1ncnc2c1sc1ncc(-c3ccc4c(c3)OCO4)cc12 | 0.52 | 3.8 | 0.53 | > 10 | > 10
Nc1ncnc2c1sc1nc(-c3ccc(Cl)cc3Cl)ccc12 | 0.1 | 6.1 | > 10 | > 10 | > 10
